Calls of active or inactive are those of the source. The rule behind the calls is not given here.

As a reminder, the IC50 is the midpoint of a concentration-inhibition curve.

In data set [1] the target is T1, Bifunctional arginine demethylase and lysyl-hydroxylase JMJD6 (Homo sapiens, UniProt Q6NYC1). Nature of the data set: Inhibition of His-tagged JMJD6 (unknown origin) expressed in Escherichia coli BL21 (DE3) assessed as increase in H4 arginine 3 symmetrical dimethylation (H4R3me2s) content at 10 uM using core histone as substrate preincubated with enzyme for 10 mins followed by incubation with substrate for 1 hr by immunoblotting analysis. Put shortly: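 Purified bacterially expressed JMJD6 incubated with core histones, with or without compound at 10 μM; product analysed by immunoblot for H4R3me2s with total histone H4 probed alongside.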
A general note: Immunoblotting shows a protein as a band on a membrane.

Data set [2] addresses T1, Bifunctional arginine demethylase and lysyl-hydroxylase JMJD6. Nature of the data set: Inhibition of His-tagged JMJD6 (unknown origin) expressed in Escherichia coli BL21 (DE3) assessed as decrease in demethylase activity by measuring release of formaldehyde using core histone as substrate preincubated with enzyme for 10 mins followed by incubation with substrate for 1 hr measured following 2 hrs incubation with ammonium acetate/acetoacetanilide by fluorescence based analysis. Put shortly: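 Bacterially expressed, purified JMJD6 mixed with core histones, with or without inhibitor across a concentration series; demethylation read as formaldehyde release; IC50 derived from the series; experiment run three times.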

The target is the same in data set [3]. Nature of the data set: Inhibition of JMJD6 in human HeLa cells assessed as increase in HSP70R469me1 level at 10 uM incubated for 6 hrs by immunoblotting analysis. It is filed as cell-based. In outline: (§1)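 HeLa cells treated with or without compound at 10 μM for 6 h; lysates immunoblotted for H4R3me2s and HSP70R469me1.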
Data set [4] has the same target. Nature of the data set: Inhibition of JMJD6 in human HeLa cells assessed as H4R3me2S level at 10 uM incubated for 6 hrs by immunoblotting analysis. It is filed as cell-based. Put shortly:
as §1

The next data set has as its system L02. Nature of the data set: Cytotoxicity in human LO2 cells assessed as reduction in cell proliferation incubated for 72 hrs by CellTiter 96 AQueous one solution cell proliferation assay. It is filed as cell-based. Particulars: l02, 72 h.
In data set [5] the target is Histone lysine demethylase PHF8 (Homo sapiens) (UniProt Q9UPP1). Nature of the data set: Inhibition of Flag-tagged PHF8 (unknown origin) expressed in Escherichia coli BL21 (DE3) assessed as formaldehyde release using core histone as substrate preincubated with enzyme for 10 mins followed by incubation with substrate for 1 hr measured following 2 hrs incubation with ammonium acetate/acetoacetanilide by fluorescence based analysis.

Data set [6] has as its target T2, Lysine-specific demethylase 3A (Homo sapiens) (UniProt Q9Y4C1).
T2 sequence (whole entry): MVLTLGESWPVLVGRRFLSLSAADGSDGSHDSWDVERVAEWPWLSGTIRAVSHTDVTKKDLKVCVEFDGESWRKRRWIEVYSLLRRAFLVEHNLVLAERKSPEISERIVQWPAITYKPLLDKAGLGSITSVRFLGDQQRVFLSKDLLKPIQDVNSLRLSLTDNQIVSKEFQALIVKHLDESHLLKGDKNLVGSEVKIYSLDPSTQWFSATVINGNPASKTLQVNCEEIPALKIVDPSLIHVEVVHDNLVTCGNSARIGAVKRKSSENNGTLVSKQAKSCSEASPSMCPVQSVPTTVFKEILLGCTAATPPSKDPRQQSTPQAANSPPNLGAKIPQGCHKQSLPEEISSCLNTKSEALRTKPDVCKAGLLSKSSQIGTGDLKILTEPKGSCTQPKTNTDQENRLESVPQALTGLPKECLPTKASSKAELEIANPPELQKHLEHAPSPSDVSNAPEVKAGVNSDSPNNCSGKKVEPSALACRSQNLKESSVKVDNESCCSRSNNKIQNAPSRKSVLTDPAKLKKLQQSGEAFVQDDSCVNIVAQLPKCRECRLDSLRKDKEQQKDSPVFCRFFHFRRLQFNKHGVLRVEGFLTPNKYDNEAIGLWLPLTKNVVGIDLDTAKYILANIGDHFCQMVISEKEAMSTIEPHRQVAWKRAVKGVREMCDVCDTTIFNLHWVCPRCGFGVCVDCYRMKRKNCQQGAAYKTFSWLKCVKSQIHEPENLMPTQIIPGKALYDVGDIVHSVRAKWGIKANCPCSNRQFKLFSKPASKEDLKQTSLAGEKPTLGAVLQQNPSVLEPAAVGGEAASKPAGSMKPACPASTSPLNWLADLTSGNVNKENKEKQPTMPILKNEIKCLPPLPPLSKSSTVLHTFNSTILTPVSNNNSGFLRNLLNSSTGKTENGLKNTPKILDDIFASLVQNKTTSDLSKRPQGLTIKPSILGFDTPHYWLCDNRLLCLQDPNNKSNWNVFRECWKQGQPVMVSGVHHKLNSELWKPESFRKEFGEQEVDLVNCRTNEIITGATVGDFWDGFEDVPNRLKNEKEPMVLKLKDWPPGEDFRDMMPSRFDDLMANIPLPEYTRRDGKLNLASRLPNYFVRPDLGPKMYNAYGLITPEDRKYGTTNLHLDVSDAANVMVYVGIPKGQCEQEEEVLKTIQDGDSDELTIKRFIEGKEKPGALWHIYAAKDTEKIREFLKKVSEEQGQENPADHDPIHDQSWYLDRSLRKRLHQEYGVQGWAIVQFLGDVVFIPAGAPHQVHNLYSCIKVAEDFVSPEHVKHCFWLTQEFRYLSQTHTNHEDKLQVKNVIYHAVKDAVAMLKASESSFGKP
Nature of the data set: Inhibition of Flag-tagged KDM3A (unknown origin) expressed in Escherichia coli BL21 (DE3) assessed as formaldehyde release using core histone as substrate preincubated with enzyme for 10 mins followed by incubation with substrate for 1 hr measured following 2 hrs incubation with ammonium acetate/acetoacetanilide by fluorescence based analysis.

In data set [7] the target is T3, Lysine-specific demethylase 4C (Homo sapiens) (UniProt Q9H3R0).
T3 sequence (whole entry): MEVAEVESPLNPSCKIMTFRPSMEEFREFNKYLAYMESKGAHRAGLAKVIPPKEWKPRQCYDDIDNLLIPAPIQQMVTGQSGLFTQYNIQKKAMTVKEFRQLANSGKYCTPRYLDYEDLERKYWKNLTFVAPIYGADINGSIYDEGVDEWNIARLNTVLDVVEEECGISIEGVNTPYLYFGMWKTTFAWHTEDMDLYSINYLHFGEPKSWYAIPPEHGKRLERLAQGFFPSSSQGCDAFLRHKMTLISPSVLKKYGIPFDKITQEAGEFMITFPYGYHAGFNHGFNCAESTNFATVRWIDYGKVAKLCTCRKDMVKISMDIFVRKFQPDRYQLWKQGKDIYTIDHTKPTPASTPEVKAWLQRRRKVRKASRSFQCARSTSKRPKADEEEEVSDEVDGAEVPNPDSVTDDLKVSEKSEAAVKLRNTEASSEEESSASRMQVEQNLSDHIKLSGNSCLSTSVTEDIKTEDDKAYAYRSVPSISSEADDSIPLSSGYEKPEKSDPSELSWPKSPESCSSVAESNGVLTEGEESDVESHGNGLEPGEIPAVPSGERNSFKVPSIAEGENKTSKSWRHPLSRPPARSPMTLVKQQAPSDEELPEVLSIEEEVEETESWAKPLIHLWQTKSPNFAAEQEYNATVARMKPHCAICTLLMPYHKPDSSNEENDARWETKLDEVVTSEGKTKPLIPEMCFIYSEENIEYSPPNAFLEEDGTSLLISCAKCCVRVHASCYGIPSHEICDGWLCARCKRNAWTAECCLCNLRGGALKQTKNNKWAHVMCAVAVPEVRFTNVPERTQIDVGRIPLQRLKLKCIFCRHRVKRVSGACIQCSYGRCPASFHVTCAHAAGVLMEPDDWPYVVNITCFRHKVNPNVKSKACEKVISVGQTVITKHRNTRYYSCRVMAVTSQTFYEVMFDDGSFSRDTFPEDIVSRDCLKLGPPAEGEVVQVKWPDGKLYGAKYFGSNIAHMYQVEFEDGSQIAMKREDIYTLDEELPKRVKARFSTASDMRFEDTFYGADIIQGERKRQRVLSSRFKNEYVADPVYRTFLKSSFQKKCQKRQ
Nature of the data set: Inhibition of Flag-tagged KDM4C (unknown origin) expressed in Escherichia coli BL21 (DE3) assessed as formaldehyde release using core histone as substrate preincubated with enzyme for 10 mins followed by incubation with substrate for 1 hr measured following 2 hrs incubation with ammonium acetate/acetoacetanilide by fluorescence based analysis.

Data set [8] concerns the target Lysine-specific demethylase 5C (Homo sapiens) (UniProt P41229). Nature of the data set: Inhibition of Flag-tagged KDM5C (unknown origin) expressed in Escherichia coli BL21 (DE3) assessed as formaldehyde release using core histone as substrate preincubated with enzyme for 10 mins followed by incubation with substrate for 1 hr measured following 2 hrs incubation with ammonium acetate/acetoacetanilide by fluorescence based analysis.

The target in data set [9] is T1, Bifunctional arginine demethylase and lysyl-hydroxylase JMJD6. Nature of the data set: Binding affinity to immobilized His-tagged JMJD6 (unknown origin) expressed in Escherichia coli BL21 (DE3) by biacore-binding assay.

Chain of Histone lysine demethylase PHF8 (Homo sapiens) (Q9UPP1 whole entry): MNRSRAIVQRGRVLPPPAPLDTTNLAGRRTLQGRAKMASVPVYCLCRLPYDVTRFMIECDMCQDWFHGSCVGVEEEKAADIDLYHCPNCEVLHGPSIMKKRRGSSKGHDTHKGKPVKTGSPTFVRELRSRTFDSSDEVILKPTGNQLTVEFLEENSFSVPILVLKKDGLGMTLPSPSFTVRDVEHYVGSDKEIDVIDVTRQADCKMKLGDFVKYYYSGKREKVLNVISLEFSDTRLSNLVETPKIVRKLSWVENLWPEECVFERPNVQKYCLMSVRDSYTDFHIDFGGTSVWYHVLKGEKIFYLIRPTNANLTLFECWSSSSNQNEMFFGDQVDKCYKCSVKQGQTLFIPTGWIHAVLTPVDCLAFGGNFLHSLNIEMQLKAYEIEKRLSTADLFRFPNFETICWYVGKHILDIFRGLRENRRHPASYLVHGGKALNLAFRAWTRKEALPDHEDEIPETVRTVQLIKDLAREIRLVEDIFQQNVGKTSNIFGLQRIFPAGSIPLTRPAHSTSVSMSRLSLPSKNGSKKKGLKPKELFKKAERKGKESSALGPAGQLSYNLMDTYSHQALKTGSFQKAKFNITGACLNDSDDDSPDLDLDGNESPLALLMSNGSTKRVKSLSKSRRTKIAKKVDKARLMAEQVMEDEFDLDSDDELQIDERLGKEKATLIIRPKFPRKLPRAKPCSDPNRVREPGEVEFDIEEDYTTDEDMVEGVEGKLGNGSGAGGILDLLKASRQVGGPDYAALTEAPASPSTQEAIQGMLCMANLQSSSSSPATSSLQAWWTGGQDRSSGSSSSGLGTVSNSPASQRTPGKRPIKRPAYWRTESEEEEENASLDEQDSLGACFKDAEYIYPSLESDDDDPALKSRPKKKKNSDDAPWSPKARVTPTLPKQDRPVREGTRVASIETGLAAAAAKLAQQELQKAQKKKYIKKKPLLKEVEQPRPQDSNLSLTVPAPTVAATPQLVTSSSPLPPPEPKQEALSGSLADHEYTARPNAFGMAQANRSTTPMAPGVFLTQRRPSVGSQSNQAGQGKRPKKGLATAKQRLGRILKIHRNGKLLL
Chain of Lysine-specific demethylase 5C (Homo sapiens) (P41229 whole entry): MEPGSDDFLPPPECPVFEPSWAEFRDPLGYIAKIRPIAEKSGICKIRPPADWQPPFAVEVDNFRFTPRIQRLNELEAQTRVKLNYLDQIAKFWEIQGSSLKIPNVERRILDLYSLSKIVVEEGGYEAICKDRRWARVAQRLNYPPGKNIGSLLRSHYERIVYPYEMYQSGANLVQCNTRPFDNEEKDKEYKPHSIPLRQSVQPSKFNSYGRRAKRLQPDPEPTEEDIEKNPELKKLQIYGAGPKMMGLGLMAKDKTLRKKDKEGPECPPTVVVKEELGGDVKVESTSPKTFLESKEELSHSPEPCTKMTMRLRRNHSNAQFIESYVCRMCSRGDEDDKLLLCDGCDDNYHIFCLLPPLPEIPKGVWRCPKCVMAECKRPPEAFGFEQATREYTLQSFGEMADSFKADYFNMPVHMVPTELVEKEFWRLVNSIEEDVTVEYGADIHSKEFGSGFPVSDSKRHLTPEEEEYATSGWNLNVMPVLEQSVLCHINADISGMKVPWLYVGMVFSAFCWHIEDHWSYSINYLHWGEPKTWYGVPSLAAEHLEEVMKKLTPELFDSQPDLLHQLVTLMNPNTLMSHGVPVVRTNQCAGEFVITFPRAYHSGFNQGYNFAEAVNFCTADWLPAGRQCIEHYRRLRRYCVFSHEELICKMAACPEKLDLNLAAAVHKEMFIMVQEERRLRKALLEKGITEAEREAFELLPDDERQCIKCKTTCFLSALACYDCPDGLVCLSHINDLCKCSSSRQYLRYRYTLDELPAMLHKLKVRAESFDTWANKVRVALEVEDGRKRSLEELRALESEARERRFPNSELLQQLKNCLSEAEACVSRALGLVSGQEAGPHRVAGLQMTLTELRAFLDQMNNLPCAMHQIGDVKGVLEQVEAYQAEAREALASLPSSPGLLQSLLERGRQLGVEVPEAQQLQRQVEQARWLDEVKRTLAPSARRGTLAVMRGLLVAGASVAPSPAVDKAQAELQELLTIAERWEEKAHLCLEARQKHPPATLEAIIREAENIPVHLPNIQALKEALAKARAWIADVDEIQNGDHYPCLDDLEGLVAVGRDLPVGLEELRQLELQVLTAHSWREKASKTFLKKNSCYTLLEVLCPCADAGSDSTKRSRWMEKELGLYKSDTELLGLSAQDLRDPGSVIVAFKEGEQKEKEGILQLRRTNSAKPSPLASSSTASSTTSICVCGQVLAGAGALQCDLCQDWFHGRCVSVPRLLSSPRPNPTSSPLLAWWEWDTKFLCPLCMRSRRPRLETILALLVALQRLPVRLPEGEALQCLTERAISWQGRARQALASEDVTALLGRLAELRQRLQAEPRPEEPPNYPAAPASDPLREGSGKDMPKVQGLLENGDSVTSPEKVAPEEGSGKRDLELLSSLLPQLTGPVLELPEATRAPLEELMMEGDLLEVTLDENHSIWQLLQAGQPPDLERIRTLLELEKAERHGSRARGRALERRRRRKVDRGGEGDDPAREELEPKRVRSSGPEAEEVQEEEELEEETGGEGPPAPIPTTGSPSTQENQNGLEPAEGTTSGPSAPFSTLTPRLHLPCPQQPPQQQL

Consider `COc1ccc2oc(=O)c(-c3csc(C)n3)cc2c1`, for which the inhibition result in [1] is “Active”.

Take `COCCN1CCOc2nc3c(C)cccc3cc2C1`: the inhibition result in data set [1] is “Active”.

As for `CCOC(=O)c1csc(NC(=O)c2cc(C)on2)n1`, in data set [1], the inhibition result was “Active”.

For `COCCn1cc(OC(C)=O)c2c1nc(C)n1c3ccccc3nc21`, the inhibition entry in [1] is “Active”.

As to `Cc1ccc2oc(=O)c(-c3nc4cnccc4[nH]3)cc2c1`, the inhibition result in [1] and in data set [3] was “Active” in each case. In addition, the half-inhibitory concentration (IC50) in data set [2] turned out to be 220 nM. Moreover, the inhibition entry in data set [4], in [5], in data set [6], in [7] and in data set [8] was “inactive” in each case. Further, in the data set with L02, the Activity entry is “Non-Toxic”. Further, the outcome in data set [9] was Active.

The values are drawn from ChEMBL document CHEMBL4312042, “In Silico Discovery of JMJD6 Inhibitors for Cancer Treatment” (ACS Med Chem Lett, 2019).
